# Source: PubChem
# Cneo AK release: Cryptococcus neoformans cell lysis inducers, primary screen, AK release luminescence, single concentration; hit rate 0.2% among 360,000; C. neoformans lysis, adenylate kinase release luminescence, 4 h; normalised: neutral wells 0, clomiphene wells 100; lysis activity, % at 15 µM;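 active = mean lysis activity across replicates of at least 80%, whatever share of replicates individually reach that level; inactive = mean lysis activity below 80%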
#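 Material: C. neoformans cells; Schedule: 4 h static compound exposure, 37 °C, read 1 h post-reagent; Measured by: adenylate kinase release luminescence; Read-out: signal increase indicating cell lysis; Controls: Clomiphene as positive lysis control.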
# Env fusion inh: inhibitors of HIV-1 Env-driven cell-cell fusion, primary screen, HeLa-JRFL effector, CEM21 target cells, luciferase; inhibition, % at 12.3 µM; hit rate 1.1% among 360,000;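 active = mean replicate inhibition score of at least 50 and every replicate individually at or above 50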
# CFTR F508del cor: F508del CFTR correction, initial screen, CFBE line, single point; AID 720511, 2013; hit rate 0.36% among 350,000; activity (quench increase), % at 7.58 µM; CFBE cells, YFP halide quenching; stimulated with forskolin plus potentiator P3; % fluorescence drop versus neutral controls;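 active = mean added fluorescence quench of at least 8% versus neutral control, with both replicates also reaching 8%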;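 note: cells transiently co-express mutant CFTR-F508del with the halide-sensitive YFP; corrector assay measuring rescue of mutant channel to the surface after 24 h compound exposure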
# INS-1E GSIS act: GLuc luminescence reporter in INS-1E cells, primary screen for activators of glucose-dependent secretion of insulin; INS-1E GLuc reporter insulin secretion, 2-3 h; activation, % at 16.6 µM; hit rate 0.61% among 370,000;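 active = lowest replicate activation of at least 40%, so every replicate reaches that level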
# miR-122 sensor: miR-122 Renilla sensor signal increase in Huh7, primary screen, miR-122 inhibitor project, cell-based, single point, plate reader | hit rate 0.3% among 340,000 | Huh7 miR-122 Renilla luciferase sensor, 48 h; neutral wells = 0, positive control = 100 | activation (reporter increase), % at 12.5 µM;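 active = mean replicate activation score at least 90 and every replicate individually at or above 90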;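 note: higher luciferase means less miR-122 activity so hits act as miR-122 inhibitors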
# rRNA inh HTS: reduced GFP signal of wild-type E. coli, primary screen, bacterial rRNA inhibitor project, GFP/RFP fluorescence, OD600, single point; E. coli WT GFP vs humanized-ribosome RFP mutants, 24 h; stronger effect = lower value; DMSO median 0, no signal -100; AID 720706, 2013; hit rate 1.6% among 350,000; GFP signal change (wild-type ribosome), % (no concentration beside the values);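 active = significant combined selectivity score with lowered wild-type GFP, culture density cut under 30%, mutant RFP and density less affected; inactive = any of these conditions unmet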
# A number is an active result; – = inactive; · = not tested or not shown; ! = a repeat was not active; [ ] = another dose, or the depositor's remark. The list is not random: actives were taken first. Their share in the collection is about 3.1%.
SMILES,Cneo AK release,Env fusion inh,CFTR F508del cor,INS-1E GSIS act,miR-122 sensor,rRNA inh HTS
CC(C)NC(=O)N(C)C[C@@H]1Oc2ccc(NC(=O)Cn3cnnn3)cc2C(=O)N([C@@H](C)CO)C[C@@H]1C,·,–,–,–,–,–
O=C(CN1CCN(c2cccc(Cl)c2)CC1)Nc1ccc([N+](=O)[O-])cc1C(=O)Nc1ccccc1F,·,93.0,–,–,·,–
C[C@@H]1CN([C@@H](C)CO)C(=O)c2cccc(NC(=O)c3ccc(-c4nccs4)cc3)c2O[C@H]1CN(C)CC1CC1,–,57[16.7 µM],–,–,–,–
CCC(=O)N1CC(=O)N2[C@@H](CO)[C@@H](c3ccc(C#CCc4ccccc4)cc3)[C@@H]2C1,·,·,–,–,·,–
COc1ccc(NC(=S)NC(C)c2ccncc2)cc1OC (centres undefined),–,–,–,–,–,–
CN(C)c1nc(OCCNC(=O)COc2ccc(Cl)cc2Cl)nc(N2CCOCC2)n1,–,41,·,·,–,·
O=C(c1ccco1)N1N=C(C2CCCCC2)CC1(O)C(F)(F)F (centres undefined),·,–,–,51.9,·,–
CC(C)(C)c1ccc(C2CC2C(=O)N/N=C\c2ccc[nH]2)cc1 (centres undefined),·,98.4,–,59.2,–,–
Cc1noc(C)c1NC(=O)Nc1ccc2c(c1)C(=O)N([C@H](C)CO)C[C@H](C)[C@@H](CN(C)C(=O)Nc1ccc(F)cc1)OCCCC[C@@H](C)O2,–,–,–,–,–,–
CCC(C)(C)C(=O)O[C@H]1C[C@@H](C)C=C2C=C[C@H](C)[C@H](CC[C@@H]3C[C@@H](O)CC(=O)O3)[C@H]21,–,67,–,·,–,·
Cc1ccc(-c2csc3ncnc(OCC(=O)NC(=O)NCc4ccco4)c23)cc1,–,·,–,–,–,-29.0
O=C(NC1CC1)c1cc(-c2ccc(Br)cc2)nc2ccccc12,–,·,–,–,–,–
CO[C@@H]1CN(C)C(=O)c2ccc(NC(=O)C3CCOCC3)cc2OC[C@@H](C)N(C(=O)Nc2ccc(C(F)(F)F)cc2)C[C@H]1C,–,–,–,–,·,–
Cc1ccc(NC(=S)NCCSc2ccc(Cl)cc2)cc1,·,–,–,–,·,–
COCC(=O)N(C)C[C@H]1Oc2cc(C3=CCCC3)ccc2S(=O)(=O)N([C@H](C)CO)C[C@@H]1C,–,–,–,–,·,–
CC(=O)c1c(O)c2cccc3c2n(c1=O)CCC3,–,–,–,40,–,–
O=C(NCCSCc1ccco1)Nc1cc(Cl)cc(Cl)c1,–,–,–,–,·,-51
O=C(N[C@H]1C=C[C@@H](CC(=O)N2CCCCC2)O[C@H]1CO)c1ccc2c(c1)OCO2,–,–,–,–,·,–
O=C(C[C@H]1CC[C@H](NC(=O)Cc2ccccn2)[C@H](CO)O1)NCCc1ccccc1,–,–,–,–,·,–
COc1ccc(Br)c(C(=O)OCC(=O)N2CCC(Cc3ccccc3)CC2)c1,–,–,–,–,–,-35
Nc1[nH]c(C(=O)c2ccccc2)c(-c2ccc(Cl)c(Cl)c2)c1C(=O)NCCc1c[nH]c2ccccc12,·,–,–,–,·,·
CCN(CC)S(=O)(=O)c1ccc(C)c(NC(=O)CNc2cccc(S(=O)(=O)N3CCCC3)c2)c1,–,–,–,–,–,–
Cc1ccc(C(C[N+](=O)[O-])c2c(N)n(C)c(=O)n(C)c2=O)cc1 (centres undefined),·,–,–,–,·,-24
Cc1noc(C)c1S(=O)(=O)Nc1ccc2c(c1)C(=O)N([C@@H](C)CO)C[C@H](C)[C@H](CN(C)C(=O)Cc1ccccc1)OCCCC[C@H](C)O2,–,–,–,–,–,–
C[C@H](CO)N1C[C@H](C)[C@H](CN(C)Cc2ccc3c(c2)OCO3)OCCCC[C@H](C)Oc2ccc(NC(=O)Nc3ccc4c(c3)OCO4)cc2C1=O,–,66[16.7 µM],–,–,–,–
SMILES,Cneo AK release,Env fusion inh,CFTR F508del cor,INS-1E GSIS act,miR-122 sensor,rRNA inh HTS
C=CCN(C(=O)c1csnn1)C(C(=O)NC1CCCC1)c1c(F)cccc1Cl (centres undefined),–,–,–,–,–,-20.9
C[C@@H]1C(=O)N[C@@H](c2ccc(F)cc2)CC=CC[C@H](C)Oc2ccccc2C(=O)N1C (mixture of isomers),·,·,·,–,·,–
Oc1cccc(NC(=S)N=Nc2c(O)[nH]c3ccc(Br)cc23)c1,–,–,–,–,–,-37
Cc1noc(C)c1S(=O)(=O)N(CC(=O)Nc1ccc2c(c1)OCO2)c1ccc(C(C)C)cc1,–,–,–,–,–,–
CN(Cc1ccno1)Cc1cn(C)nc1-c1ccc(Oc2ccccc2)cc1,·,–,–,–,–,-33.7
CO[C@H]1CN(C)C(=O)c2ccc(NC(=O)C3CCCC3)cc2OC[C@H](C)N(C)C[C@H]1C,–,·,–,–,–,–
Cc1cc(C)cc(-n2c(SC(C)C(=O)NCc3ccc4c(c3)OCO4)nc3ccccc3c2=O)c1 (centres undefined),·,64,·,·,·,·
COc1ccc(CNC(=O)C[C@H]2CC[C@H]3[C@H](COc4ccc(NC(C)=O)cc4C(=O)N3C)O2)cc1,–,–,–,–,–,–
C[C@H]1CN([C@@H](C)CO)C(=O)c2cc(NC(=O)Nc3ccc4c(c3)OCO4)ccc2O[C@H]1CN(C)C(=O)NC1CCCCC1,–,–,–,–,–,–
COc1ccc(NC(=O)Nc2ccc3c(c2)C(=O)N([C@H](C)CO)C[C@@H](C)[C@@H](CN(C)Cc2ccc4c(c2)OCO4)OCCCC[C@H](C)O3)cc1,–,–,–,–,–,-34!
Cc1ccccc1S(=O)(=O)N1C[C@H]2[C@H]3C(=O)N(C4CCCCC4)C(=O)[C@H]3CC(=O)[C@H]2[C@@H]1c1ccc(Cl)cc1,–,132,–,–,–,–
Cc1ccc(S(=O)(=O)N2C[C@H]3[C@H]4C(=O)N(c5ccccc5)C(=O)[C@H]4CC(=O)[C@H]3[C@@H]2c2ccc(Cl)cc2)cc1,–,·,–,·,–,·
O=C(NC(Nc1ncc(S(=O)(=O)c2ccc([N+](=O)[O-])cc2)s1)(C(F)(F)F)C(F)(F)F)c1ccc(Cl)cc1,–,144,·,·,–,·
CCC/C(=C1/c2ccccc2C(=O)N1c1ccccc1)c1ccc(C=O)o1,·,–,–,–,·,-24
CN(C)c1ccc(O)c2c1CC1CC3[C@@H](N(C)C)C(=O)C(C(N)=O)=C(O)[C@]3(O)C(=O)C1=C2O (some centres undefined),–,73,–,–,–,–
COC(=O)c1ccc(/C=C2/SC(=S)N(CCCC(=O)Nc3ccc(O)cc3)C2=O)cc1,–,–,–,–,·,–
CCn1c(-c2cc(-c3cccc(OC)c3)nc3ccccc23)n[nH]c1=S,–,·,–,–,–,-44
Cc1ccccc1-c1ccc2c(c1)O[C@H](CN(C)C(=O)Nc1ccc(C(F)(F)F)cc1)[C@H](C)CN([C@H](C)CO)S2(=O)=O,–,72[16.7 µM],–,–,–,–
COc1ccc(CN2C[C@H](O)COC[C@H]3O[C@@H](CC(=O)NCc4ccncn4)CC[C@@H]32)cc1,–,·,–,–,–,–
C[C@H]1CCCCO[C@@H](CN(C)Cc2ccncc2)[C@@H](C)CN([C@@H](C)CO)C(=O)c2cc(NC(=O)Nc3cccc4ccccc34)ccc2O1,–,69.9[16.7 µM],–,–,–,–
